Reference: PMC5992016 (Movement disorders : official journal of the Movement …, 2018)
Structures can show the parent of a compound that is named as a salt.

Experiments:
[1] = test system: AIMs (abnormal involuntary movements) in rodents; details: cited from earlier work; for effect on AIMs in rodents: inhibitor of PDEs 5, 6 and 9
[2] = test system: parkinsonian motor disability in MPTP-treated macaques; assay: Acute co-administration with s.c. L-Dopa: motor disability scores; type: in vivo, Macaca fascicularis; details: amantadine 5 and 10 mg/kg s.c.
Outline: (§1)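 Used MPTP macaques (3 male, 2 female) on oral carbidopa/levodopa maintenance. Optimal s.c. L-Dopa methyl ester dose (MDS reduction 50–75%) was set per animal, with benserazide at one quarter. Amantadine or test compound (DMSO/cremophor) or vehicle was given s.c. just before. Blinded live and video scoring ran off-state, then from 30 min every 20 min. Part II: peak (50 min) and summed total. Part I: MDS AUC. Triplicate runs were averaged.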

[3] = test system: hand movement speed in MPTP-treated macaques; assay: Acute co-administration with s.c. L-Dopa: Klüver board test; type: in vivo, Macaca fascicularis
[4] = test system: L-Dopa-induced dyskinesias in MPTP-treated macaques; assay: Acute co-administration with s.c. L-Dopa: LID scores; type: in vivo, Macaca fascicularis; details: L-Dopa optimal dose s.c.; amantadine 5 or 10 mg/kg s.c.
Outline: as §1

## FC(F)(F)Cn1cc(-c2ccncc2)c(-c2ccc(OCc3ccc4ccccc4n3)cc2)n1 [TP-10]
[1]; preliminary tests
  antidyskinetic effects in rodents: antidyskinetic effects

## CCCOc1ccc(S(=O)(=O)N2CCN(CC)CC2)cc1-c1nc2c(CC)n(Cc3ccccn3)nc2c(=O)[nH]1 [UK343664]
[1]
  effect on AIMs in rodents: improves AIMs

## NC12CC3CC(CC(C3)C1)C2 [amantadine, amantadine hydrochloride]
[2]; L-Dopa optimal dose s.c.
  effect on MDS in the on state: significantly increased MDS
[2]; L-Dopa suboptimal dose s.c.
  effect on MDS: reduced the beneficial effect of L-Dopa on MDS
[3]; L-Dopa optimal dose s.c., amantadine 10 mg/kg s.c.
  movement speed (time) in KBT in the on state: increased
[3]; L-Dopa suboptimal dose s.c., highest dose (MR1916 0.05 mg/kg, amantadine 10 mg/kg s.c.)
  movement speed (time) in KBT: increased
[4]
  effect on LID compared with MR1916: similar

## CCCOc1ccccc1-c1nc2nn[nH]c2c(=O)[nH]1 [zaprinast]
[1]
  effect on AIMs in rodents: improves AIMs
